From publication PMC10644204 (Pharmacology Research & Perspectives, 2023)
Values belong to the compound of their own block, whether it stands above or below them.

Tests used:
[1] = tested on: healthy participants; type: in vivo, human; details: moxifloxacin 400 mg single dose
[2] = Plasma pharmacokinetics, part 2 main QTc study; type: in vivo, human; details: human, plasma, oral, 400 mg
Method in brief: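 Moderate-fat meal 30 min before each dose. Plasma sampled predose on Days 1, 5, 6 and 7, and on Day 7 at 0.5–24 h postdose. Test compound assayed by validated UHPLC-MS/MS (3.00–1000 ng mL−1).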

[3] = tested on: healthy participants; assay: Safety assessments; type: in vivo, human; details: part 2, Moxifloxacin 400 mg (N = 40)
Method in brief: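 Part 2 healthy participants confined from Day −2 of period 1 to Day 9 of period 4. […] AEs monitored throughout, recording duration, severity, causality and outcome, alongside safety ECGs, laboratory tests, physical examination and vital signs.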

[4] = tested on: QT interval; details: supratherapeutic vs therapeutic doses; cited from earlier work

Observations of ΔQTcF >30 ms [1]: no participants
Structure (SMILES): COc1c(N2C[C@@H]3CCCN[C@@H]3C2)c(F)cc2c(=O)c(C(=O)O)cn(C3CC3)c12 [Moxifloxacin, moxifloxacin, reference compound]
Cmax [2]: 1960 ng/mL | Tmax [2]: 4 h | AE: Abdominal pain [3]: 1 (3) n (%) | AE: Acne [3]: 0 n (%) | AE: Diarrhea [3]: 0 n (%) | AE: Gastrointestinal disorders [3]: 2 (5) n (%) | AE: General disorders and administration site conditions [3]: 1 (3) n (%) | AE: Immune system disorders [3]: 1 (3) n (%) | AE: Infections and infestations [3]: 0 n (%) | AE: Maculopapular rash [3]: 0 n (%) | AE: Medical device site dermatitis [3]: 0 n (%) | AE: Nausea [3]: 0 n (%) | AE: Nervous system disorders [3]: 2 (5) n (%) | AE: Renal and urinary disorders [3]: 1 (3) n (%) | AE: Reproductive system and breast disorders [3]: 0 n (%) | AE: Respiratory, thoracic, and mediastinal disorders [3]: 0 n (%) | AE: Skin and subcutaneous tissue disorders [3]: 0 n (%) | AE: Vessel puncture site pain [3]: 1 (3) n (%) | Any AE [3]: 4 (10) n (%) | Any drug-related AE [3]: 2 (5) n (%) | Drug-related AE: Abdominal pain [3]: 1 (3) n (%) | Drug-related AE: Acne [3]: 0 n (%) | Drug-related AE: Diarrhea [3]: 0 n (%) | Drug-related AE: Fatigue [3]: 0 n (%) | Drug-related AE: Gastrointestinal disorders [3]: 1 (3) n (%) | Drug-related AE: General disorders and administration site conditions [3]: 0 n (%) | Drug-related AE: Maculopapular rash [3]: 0 n (%) | Drug-related AE: Nausea [3]: 0 n (%) | Drug-related AE: Pruritus [3]: 0 n (%) | Drug-related AE: Renal and urinary disorders [3]: 1 (3) n (%) | Drug-related AE: Skin and subcutaneous tissue disorders [3]: 0 n (%) | Drug-related AE: Urinary hesitation [3]: 1 (3) n (%) | Any drug-related AE ([3]; listed as moxifloxacin): 2 n (%)

Structure (SMILES): COc1cnc(-n2cnc(C)n2)c2c1c(C(=O)C(=O)N1CCN(C(=O)c3ccccc3)CC1)cn2COP(=O)(O)O [fostemsavir]
QT prolongation [4]: QT prolongation with supratherapeutic doses but not therapeutic doses

Structure (SMILES): Cc1cc(/C=C/C#N)cc(C)c1Nc1ccnc(Nc2ccc(C#N)cc2)n1 [rilpivirine]
QT prolongation [4]: QT prolongation with supratherapeutic doses but not therapeutic doses
